H9c2 TAG inh: reduces triacylglycerol accumulation in H9c2 cells | Nile Red lipid (TAG) fluorescence; cells loaded with 200 µM oleic acid | inhibition, % at 12.5 µM | hit rate 0.66% among 230,000;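 active = pattern-corrected inhibition of lipid staining of at least 50% with the nuclear-stain viability signal not falling by more than 50%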
Calb FLC: affects C. albicans growth with fluconazole | hit rate 0.57% among 300,000 | C. albicans CaCi-2 + fluconazole, Alamar Blue growth, 48 h | growth inhibition, % (test concentration not listed);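 active = growth inhibition above about 58% in most replicates, limit read from the data, passing the limit was not always enough; inconclusive = exactly half the replicates above a set limit; inactive = most replicates below a set limit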;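 also: all wells also contain fluconazole at 8 µg/ml as a sub-toxic cotreatment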
A1 inh: inhibitors of the anti-apoptotic protein A1, read as caspase activation; MEF A1-2A-BIM cells, Caspase-Glo 3/7 luminescence, 3 h; percent of clofoctol response, vehicle zero; hit rate 0.066% among 330,000; caspase activation, % (test concentration not listed); AID 2462;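 active = over half of replicate activation scores above 10%, or exactly half above 10 with the replicate mean above 10; inconclusive = replicate mean below 10 yet half the replicates above 10; inactive = over half of replicates below 10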
CSC inhib: blocks cancer stem cells. cancer stem cell-like cells viability, luminescence. inhibition, % at 7.5 µM. hit rate 1.1% among 300,000. AID 2717; in the data active = inhibition above about 75%; inconclusive = no clear call, values can overlap the other calls; tested in HMLE shEcad cells
T cruzi repl: T. cruzi replication inhibition; inhibition, % (concentration not given with the values); T. cruzi beta-gal in NIH3T3, luminescence, 90 h; hit rate 1.4% among 300,000;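 active = mean inhibition across valid replicates above about 55%, limit read from the data; inconclusive = mean below that limit but half or more replicates reach it; inactive = mean below it, under half of replicates reach it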;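 also: signal also drops with host cell toxicity which is not excluded here; higher percent means less beta-gal luminescence so fewer parasites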
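Material: NIH/3T3 host cells with β-galactosidase reporter T. cruzi; Input: 5,000 host fibroblasts per well; Medium: DMEM, 2% fetal bovine serum; Compound: 50 nL DMSO compound solution per well; Schedule: 3 h host attachment, then at least 90 h co-culture; Detection: luminescent β-galactosidase signal after 60 min lysis.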
Beta cell apopt: blocks beta cell apoptosis | INS-1E cytokine-induced death, ATP luminescence, 48 h; percent of positive-control rescue, neutral wells zero | protection from apoptosis, % (test concentration not listed) | hit rate 0.8% among 300,000;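 active = Every replicate reaches about 75%, or at least half do and their mean reaches it too, limit read from the data; inconclusive = At least half of replicates reach the limit but their mean does not; inactive = Under half of replicates reach the limit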;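 also: higher means more ATP so stronger rescue from cytokine killing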
Large screens that a line does not name were inactive. Sampled rows, rich in hits. Any-hit rate of the full collection: about 3.1%.

CC(=O)c1cccc(NC(=S)N2CCN(S(=O)(=O)c3ccccc3)CC2)c1	none
CCCN1CCCc2ccccc21	none (no result: H9c2 TAG inh)
CC1(C)Cc2c(cnn2-c2ccccc2)C(NC(=O)CCc2ccc(=O)[nH]n2)C1 (stereo unspecified)	none
Cc1nn(Cc2ccccc2)c(Cl)c1/C=C/C(=O)OC(C)C(=O)N1CCCC1 (stereo unspecified)	none
CCCCc1oc2ccccc2c1C(=O)c1cc(I)c(OCCN(CC)CC)c(I)c1	CSC inhib 89 (no result: Calb FLC)
Cc1csc2ncnc(NC3CCN(Cc4ccccc4)CC3)c12	Beta cell apopt 107.4
Cc1ccc(C(=O)c2no[n+]([O-])c2C(=O)c2ccc(C)cc2)cc1	H9c2 TAG inh 51.9
C/C(=N\NC(=O)c1cc(-c2cccc(OC(C)C)c2)nc2ccccc12)c1cccnc1	T cruzi repl 63.5
CCOC(=O)c1c2ccccc2[n+]([O-])n1[C@@H](C)C(N)=O	none (no result: H9c2 TAG inh)
O=C(CCC1CCCC1)NNC(=O)c1cccc(Cl)c1	none (no result: CSC inhib)
O=[N+]([O-])c1nn(-c2ccccc2)n(O)c1=NC1CCN(Cc2ccccc2)CC1	T cruzi repl 76.7
CN1/C(=C\C(=O)COC(=O)c2ccc(O)cc2)C(C)(C)c2ccccc21	none
O=C(COC(=O)/C=C/c1ccccc1)NC(=O)NCc1ccccc1	none (no result: Calb FLC, A1 inh, CSC inhib, T cruzi repl, Beta cell apopt)
NC(N)=N/N=C/c1cccc(Cl)c1Cl	T cruzi repl 54.6
Cc1ccc(C(=O)Nc2nnc(NC(=S)Nc3ccccc3)s2)cc1	CSC inhib inconclusive
COc1cccc(/C=N/NC(=O)c2ccc([N+](=O)[O-])cc2Cl)c1O	Beta cell apopt 88.4
COc1ccc(CNC[C@H]2O[C@@H](n3ccc(=O)[nH]c3=O)[C@H](O)[C@@H]2O)cc1OC	none (no result: Calb FLC, A1 inh, CSC inhib, T cruzi repl, Beta cell apopt)
Cc1nn(-c2ccccc2)c(N2CCCC2)c1/C=N/NC(=O)c1cc(-c2cccnc2)nc2ccccc12	T cruzi repl 57
CCN(CC)C(=O)CSc1nnc2nnc3cc(C)ccc3n12	none
Cc1cc(NC(=O)c2ccc([N+](=O)[O-])o2)ccc1NC(=O)c1ccco1	Calb FLC 58 (no result: H9c2 TAG inh, A1 inh, CSC inhib, Beta cell apopt)
O=C(c1ccc2ccccc2c1)N1CCN(S(=O)(=O)/C=C/c2ccccc2)CC1	T cruzi repl 55.5
COc1ccc(C(=O)Nc2ccccc2C(=O)Nc2ccc(C(=O)O)cc2)cc1	none (no result: Beta cell apopt)
N#C/C(=C(\O)Cc1ccccc1)c1nc2ccccc2[nH]1	none
COc1ccccc1N1CCN(C(=O)C2CCN(S(=O)(=O)c3ccc4c(c3)CC(C)N4C(=O)C3CC3)CC2)CC1 (stereo unspecified)	none (no result: H9c2 TAG inh)
C=CC[C@H](CC(=O)NCCO)C(=O)NCCOC(=O)[C@@H](CC=C)CC(=O)OC(C)(C)C	none (no result: Calb FLC, CSC inhib, T cruzi repl)
COc1ccc(CCN2CCCC(CN(C)C(=O)c3cc(C)oc3C)C2)cc1 (stereo unspecified)	T cruzi repl 63 (no result: Beta cell apopt)
CN(CCO)c1cc(NCCCN2CCC(Cc3ccccc3)CC2)c2nonc2c1[N+](=O)[O-]	T cruzi repl 65
CCN(CC)C(=O)Cn1c(C)c(/C=C/c2cc[n+](C)cc2)c2ccccc21	none
Cn1cc(CN2CCCC(CNS(=O)(=O)c3cccc4cccnc34)C2)cn1 (stereo unspecified)	none (no result: Beta cell apopt)
Nc1ccc(N2CCN(c3ccc(Cl)c(Cl)c3)CC2)cc1	CSC inhib 92 (no result: H9c2 TAG inh)
Cc1ccc2ncnc(Nc3ccc(C)c(C)c3)c2c1	CSC inhib 79.9 (no result: H9c2 TAG inh)
O=C(c1cc(COc2ccc3ncccc3c2)on1)N1CCCC1	none
O=C(NNc1cc(Cl)cc(Cl)c1)c1cccs1	none
COc1ccccc1C(=O)C1CCCN(Cc2cn[nH]c2C2CCCCC2)C1 (stereo unspecified)	T cruzi repl 62 (no result: H9c2 TAG inh)
O=C(CSc1nc2c(sc3ccccc32)c(=O)n1CCCN1CCCC1)NCc1ccccc1	none (no result: CSC inhib, Beta cell apopt)
Cc1ccc(C(=O)/C=C\C(=O)c2ccc(C)cc2)cc1	T cruzi repl 71 (no result: H9c2 TAG inh)
COC(=O)c1c(C)oc2ccc(N(C(=O)c3ccncc3)S(=O)(=O)c3ccc(C)cc3C)cc12	Beta cell apopt 99.8 (no result: H9c2 TAG inh)
O=[N+]([O-])c1ccc(N=NNc2ccccc2)cc1	none
CCOC(=O)c1c(O)cc(C)cc1Nc1ccccc1	none (no result: H9c2 TAG inh)
Cc1ccc(C(C)C)c(OCCCN(C)Cc2ccccc2)c1	none
Nc1nc(-c2ccccc2)c(-c2ccc([N+](=O)[O-])cc2)s1	Beta cell apopt 93.3
O=C(NNc1ccc(Cl)cc1)c1cccs1	Calb FLC 82, CSC inhib 96 (no result: T cruzi repl)
CSc1ccccc1NC(=O)COC(=O)c1ccc(-n2nc(C)cc2C)cc1	none (no result: Calb FLC, T cruzi repl)
CC(=NCc1cccc(Cl)c1)c1nc(-c2ccco2)oc1O	CSC inhib 100 (no result: H9c2 TAG inh)
Cc1ccc(N(CCC#N)C(=O)CCl)cc1C	T cruzi repl 58.9 (no result: H9c2 TAG inh)
Cc1cc(OCCCCCN2CCCC2)ccc1Cl	T cruzi repl 66.7
O=[N+]([O-])c1cc(Cl)cc(/C=N\Nc2ccccn2)c1O	CSC inhib 112, T cruzi repl 57, Beta cell apopt 109
CC(NC(=O)c1ccccc1SCC(=O)N1CCCC1)c1ccc(F)cc1 (stereo unspecified)	none
CCOc1cc(N(CC)CC)ccc1/C=C(/C#N)c1nc2ccccc2[nH]1	T cruzi repl inconclusive
C=C1C(=O)C=C[C@]2(C)C[C@@H]3OC(=O)[C@](C)(O)[C@H]3C[C@@H]12	H9c2 TAG inh 57, CSC inhib inconclusive (no result: Beta cell apopt)
COc1cccc(NC(=O)C2(C)CCN2Cc2ccccc2OC(F)F)c1 (stereo unspecified)	none (no result: Calb FLC, A1 inh, CSC inhib, T cruzi repl, Beta cell apopt)
Cc1ccc(S(=O)(=O)NC2CC(C)(C)N(O)C(C)(C)C2)cc1	none (no result: Calb FLC, T cruzi repl)
CCN(CC)CCNC(=O)c1c(C)n(-c2ccccc2)c2cc(Br)c(OC)cc12	H9c2 TAG inh 69.2
CC(=O)c1cccc(NC(=O)CCn2c(=S)oc3ccccc32)c1	none (no result: H9c2 TAG inh)
CN(C)CCCN(C(=O)COc1ccc(Cl)cc1)c1nc2cc3c(cc2s1)OCO3	Beta cell apopt 114
CC(=O)NC1CCCN(O)C(=O)/C=C(\C)CCOC(=O)C(NC(C)=O)CCCN(O)C(=O)/C=C(\C)CCOC(=O)C(NC(C)=O)CCCN(O)C(=O)/C=C(\C)CCOC1=O (stereo unspecified)	Calb FLC 86, T cruzi repl inconclusive (no result: H9c2 TAG inh)
CCN(CC)CCOC(=O)c1ccc(N/C=C(/C#N)c2nc(-c3ccc(OC)c(OC)c3)cs2)cc1	H9c2 TAG inh 61
COCCCN1C(=O)C(CC(=O)NCCc2ccccn2)CC(C(=O)N2CCOCC2)=C1C (stereo unspecified)	none (no result: Calb FLC, A1 inh, CSC inhib, T cruzi repl, Beta cell apopt)
CN(C(=O)COC(=O)CNC(=O)c1sc2ccccc2c1Cl)C1CCS(=O)(=O)C1 (stereo unspecified)	none (no result: Calb FLC, T cruzi repl)
O=C(NCCc1cn2ccccc2n1)c1cc(COc2ccc3ncccc3c2)on1	Beta cell apopt 104
O=C(CSc1nc2nc(-c3cccs3)cc(C(F)(F)F)c2c(=O)[nH]1)Nc1ccc(F)c(F)c1	CSC inhib 104
COc1ccc(-n2nc(C(=O)NCC(=O)N(C)Cc3ccccc3)c3ccccc3c2=O)cc1OC	none (no result: H9c2 TAG inh)
CCN(Cc1ccccc1)c1ccc(/C=C(\C#N)c2ccccn2)cc1	none (no result: H9c2 TAG inh)
O=[N+]([O-])c1nn(-c2ccc(Cl)cc2)n(O)c1=NCc1ccccc1Cl	none

Screening results deposited in PubChem BioAssay by several laboratories.
